pIC50: −log10 of the molar value.
What was measured:
Assay type in all cases: functional, cell-based
B16 [1] = experiment: Cytotoxicity against mouse B16 cells after 72 hrs by MTT assay; conditions: B16, 72 h
Method in brief: (§1)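 B16 melanoma cells were seeded at 15 000 cells/mL in RPMI 1640 with 5% FCS, and after 5 h the medium was switched to RPMI with 1% FCS. Serial dilutions from 0.25 to 100 µM were added on days 1, 2 and 3. Cells were incubated at 37 °C in 10% CO2 for 72 h, and viability was read by MTT on day 4. Each concentration ran in triplicate wells, and each experiment was repeated at least three times.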

HaCaT = experiment: Cytotoxicity against human HaCaT cells after 72 hrs by MTT assay
Method in brief: as §1, with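 “HaCaT keratinocytes” for “B16 melanoma cells”, “25” for “15”, “DMEM” for “RPMI 1640”, “10%” for “5%”, “reduced-serum DMEM.” for “RPMI with 1% FCS.”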

B16 [2] = experiment: Cytotoxicity against mouse B16 cells after 48 hrs by MTT assay; conditions: B16, 48 h
Method in brief: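 Mouse B16 melanoma cells were seeded at 30 000 cells/mL in RPMI 1640 with 10% FCS on day 0. Compound dilutions were added on day 1. Cells were incubated at 37 °C under 10% CO2, and growth and viability were read by MTT after 48 h. IC50 was derived from at least three independent experiments, with three wells per concentration.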

COC(=O)c1c(Oc2c(C)c(Cl)c(OC)c(Cl)c2O)cc(OC)c(Cl)c1C [BUELLIN]
pIC50 (B16 [1]): 6.60
pIC50 (HaCaT): < 5.00

COc1c(Cl)c(C)c2c(c1Cl)OC(=O)c1c(cc(O)c(Cl)c1C)O2 [DECHLORODEPLOICIN]
pIC50 (B16 [1]): 5.77
pIC50 (HaCaT): 5.37

COc1c(Cl)c(C)c2c(c1Cl)OC(=O)c1c(C)c(Cl)c(O)c(Cl)c1O2 [DIPLOICIN]
pIC50 (B16 [1]): 5.40
pIC50 (HaCaT): < 5.00

COc1cc([C@@H]2c3cc4c(cc3[C@@H](O[C@@H]3O[C@@H]5CO[C@@H](C)O[C@H]5[C@H](O)[C@H]3O)[C@H]3COC(=O)[C@H]23)OCO4)cc(OC)c1O [ETOPOSIDE]
pIC50 (B16 [1]): 6.55
pIC50 (HaCaT): 6.26

COc1cc2c(c(C)c1Cl)Oc1cc(OC)c(Cl)c(C)c1C(=O)O2 [SCENSIDIN]
pIC50 (B16 [1]): 6.40
pIC50 (HaCaT): 5.21

COC(=O)[C@@]12Oc3ccc(-c4ccc5c(c4O)C(=O)C4=C(O)C[C@H](C)[C@H](O)[C@]4(C(=O)OC)O5)c(O)c3C(=O)C1=C(O)C[C@H](C)[C@@H]2O [SECALONIC ACID B]
pIC50 (B16 [2]): 5.55
pIC50 (HaCaT): < 5.00

COC(=O)[C@@]12Oc3ccc(-c4ccc5c(c4O)C(O)C4=C(O)C[C@H](C)[C@@H](O)[C@]4(C(=O)OC)O5)c(O)c3C(=O)C1=C(O)C[C@H](C)[C@H]2O (some centres undefined) [SECALONIC ACID D]
pIC50 (B16 [2]): 6.55
pIC50 (HaCaT): 5.43
